Assay outcomes as filed in PubChem BioAssay.
Sampled rows, rich in hits. Any-hit rate of the full collection: about 2.2%.
GRK2 inh: compounds blocking aptamer binding on GRK2 – biochemical, human GRK2, bead flow cytometry, HTS, primary screen | FAM-aptamer displacement from GRK2 | inhibition of aptamer binding, % at 10 µM | 0.59% of 330,000 active;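 active = inhibition of aptamer binding above 40%, roughly 3 SD of noise, on plates passing a quality check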;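 note: median bead fluorescence of bound FAM aptamer so fluorescent compounds give negative values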
Target sequence (P25098 whole entry, looked up): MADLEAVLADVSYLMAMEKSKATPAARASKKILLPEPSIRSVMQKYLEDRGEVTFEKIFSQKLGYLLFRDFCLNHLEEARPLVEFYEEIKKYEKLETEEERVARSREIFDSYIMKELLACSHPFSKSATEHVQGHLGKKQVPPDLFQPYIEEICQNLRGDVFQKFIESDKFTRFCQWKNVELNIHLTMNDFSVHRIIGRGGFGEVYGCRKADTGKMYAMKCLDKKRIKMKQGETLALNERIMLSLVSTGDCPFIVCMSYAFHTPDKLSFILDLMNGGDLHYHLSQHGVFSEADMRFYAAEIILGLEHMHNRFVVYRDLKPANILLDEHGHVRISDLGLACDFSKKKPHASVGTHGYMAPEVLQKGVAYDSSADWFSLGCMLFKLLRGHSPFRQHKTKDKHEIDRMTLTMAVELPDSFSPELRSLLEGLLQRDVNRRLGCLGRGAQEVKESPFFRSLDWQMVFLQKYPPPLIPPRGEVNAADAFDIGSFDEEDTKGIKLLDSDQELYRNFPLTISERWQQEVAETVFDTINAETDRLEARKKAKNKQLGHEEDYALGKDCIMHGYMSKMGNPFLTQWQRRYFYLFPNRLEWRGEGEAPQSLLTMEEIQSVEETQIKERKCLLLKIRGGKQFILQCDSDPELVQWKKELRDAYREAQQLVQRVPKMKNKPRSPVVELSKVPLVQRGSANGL
SUMO1 PPI mod: modulators of SUMO1 protein-protein interactions, primary screen, biochemical, uHTS | SUMO1 binding to a labelled peptide, TR-FRET, 1 h | 0.33% of 360,000 active | inhibition, % at 20 µM; in the data active = inhibition above about 37%
LMPTP block: LMPTP phosphatase inhibitors, primary screen, biochemical, fluorescence intensity, uHTS; recombinant LMPTP-A, OMFP fluorogenic substrate; AID 651560, 2012; inhibition, % at 20 µM; Low molecular weight phosphotyrosine protein phosphatase (Homo sapiens), P24666; 0.22% of 360,000 active;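 active = compounds that cut the enzyme signal by at least half of the control window in the single-dose screen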
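Assay system: LMPTP-A, protein tyrosine phosphatase of low molecular weight / Medium: pH 6.0 Bis-Tris buffer with DTT and Triton X-100 / Schedule: 50 min enzyme reaction at room temperature, protected from light / Measured by: endpoint fluorescence intensity from OMFP dephosphorylation / Read-out basis: % inhibition relative to no-enzyme and uninhibited control wells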
Scp-1 inhibitor: Scp-1 phosphatase inhibitors, primary screen, biochemical, colorimetric, uHTS; Carboxy-terminal domain RNA polymerase II polypeptide A small phosphatase 1 (Homo …; AID 493091, 2011; inhibition, % at 20 µM; Recombinant Scp1, phosphopeptide, malachite green phosphate absorbance; 0.88% of 340,000 active;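 active = inhibition above about 50% at 20 µM, limit read from the data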
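Test system: SCP-1 catalytic domain; Buffer or medium: Acidic Tris acetate buffer with magnesium and detergent; Also added: Phosphorylated 17-residue peptide substrate; Compound: single 20 µM dose, 1% DMSO; Schedule: enzyme reaction 45 min at room temperature, colour 5 min, stabilisation 30 min; Signal: Phosphate-binding colour reagent, absorbance read at 630 nm.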
DNMT1 inh: human DNMT1 methyltransferase inhibitors, primary screen, biochemical, molecular beacon, fluorescence, HinP1I cleavage, uHTS; DNA (cytosine-5)-methyltransferase 1 (Homo sapiens), P26358; inhibition (reported as % activation of signal), % at 10 µM; 0.83% of 360,000 active; AID 588458, 2011; in the data active = inhibition above about 50%
STEP inh: STEP phosphatase inhibitors, primary screen, biochemical, fluorescence intensity, uHTS; AID 588621, 2011; 0.25% of 360,000 active; inhibition, % at 20 µM; recombinant STEP, OMFP fluorogenic substrate; Tyrosine-protein phosphatase non-receptor type 5 (Homo sapiens), P54829;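 active = inhibition at 20 µM, scaled per plate between control wells, above about 37%, limit read from the data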
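medium = Bis-Tris buffer pH 6.0, 2.5 mM DTT, 0.005% Tween 20 | test system = STEP (striatal-enriched tyrosine phosphatase) enzyme, cell-free | measure = normalized % inhibition | compound dosing = 20 µM, 1% DMSO | also added = 25 µM OMFP | schedule = reaction 20 min, ambient temperature | measured by = fluorescence read at 480 nm ex / 540 nm em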
DNMT1 interf DR: spectral interference with molecular beacon fluorescence, dose response, artefact control for DNMT1 inhibitor project, biochemical, fluorescent molecular beacon | shares compounds with DNMT1 inh | spectral interference counter-screen | IC50, µM | 200 tested, under 10 active; call rule not given here
DNMT1 inh conf: DNMT1 methyltransferase inhibitor retest, confirmation, biochemical, molecular beacon, fluorescence, single concentration; AID 602385, 2012; inhibition, % at 10 µM; 8% of 2,300 active; shares compounds with DNMT1 inh; DNMT1 molecular beacon HinP1I cleavage;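 active = average inhibition of at least 30% in the single-concentration confirmation test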
DNMT1 interf: shows spectral interference in the DNMT1 beacon assay; activation (fluorescence interference), % at 10 µM; 1% of 2,300 active; AID 602387; shares compounds with DNMT1 inh; DNMT1 molecular beacon spectral interference counterscreen, fluorescence 485/520;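 active = activation of at least 30% at 10 µM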;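 note: DNMT1 catalytic domain with a HinP1I cleavage step and a FAM/dabcyl DNA beacon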
Each line names hits and unclear results; the compound was inactive in the other large screens (follow-up assays come after a bar, where shown).

COc1ccc(Cl)cc1-c1cc(C(=O)NCc2cccc(C(F)(F)F)c2)[nH]n1	DNMT1 inh 58 (no result: GRK2 inh, Scp-1 inhibitor) | DNMT1 inh conf inactive | DNMT1 interf inactive
CCOc1ccc(-n2c(SCC(=O)N3CCc4ccccc43)nnc2-c2c[nH]c3ccccc23)cc1	DNMT1 inh 80 | DNMT1 inh conf inactive | DNMT1 interf inactive
COC(=O)c1cc(C#N)c(=O)[nH]c1C	DNMT1 inh 88.7 | DNMT1 inh conf inactive | DNMT1 interf inactive
CN1CCN(c2ccc(CNC(=O)c3ccc(-c4ccnn4C)c4ccoc34)cc2)CC1	DNMT1 inh 75 (no result: GRK2 inh, Scp-1 inhibitor) | DNMT1 inh conf inactive | DNMT1 interf inactive
CC1=C(C(=O)N(C(C)C)C(C)C)CC(CC(=O)NCCN2CCOCC2)C(=O)N1CCCN1CCCC1=O (stereo not drawn)	none (no result: GRK2 inh, Scp-1 inhibitor)
Cc1ccc(OCC(=O)c2cc(C)n(Cc3cccs3)c2C)c([N+](=O)[O-])n1	none
CC1(C(=O)Nc2cccc(NS(C)(=O)=O)c2)Cc2c(-c3ccc(C(N)=O)cc3)ccnc2O1 (stereo not drawn)	none (no result: GRK2 inh, Scp-1 inhibitor)
C[C@H]1CN([C@@H](C)CO)S(=O)(=O)c2ccc(Br)cc2O[C@@H]1CN(C)Cc1cccc(F)c1	none (no result: GRK2 inh, Scp-1 inhibitor)
COc1ccc(-c2cc3ccccc3oc2=O)cc1NC(=O)c1ccc(Br)o1	DNMT1 inh 85.2 | DNMT1 inh conf inactive | DNMT1 interf inactive
N=c1c(S(=O)(=O)c2ccc(Br)cc2)cc2c(=O)n3ccccc3nc2n1Cc1ccco1	DNMT1 inh 86.0 | DNMT1 inh conf inactive | DNMT1 interf inactive
C(=C\c1nc(N2CCCC2)c2ccccc2n1)/c1ccccc1	LMPTP block 85, DNMT1 inh 61 | DNMT1 inh conf inactive | DNMT1 interf inactive
COC(=O)[C@@]12C[C@@H](CC(=O)NCc3cccc4ccccc34)C(=O)N(Cc3ccco3)C1=CCC(C)(C)C2	none (no result: GRK2 inh, Scp-1 inhibitor, DNMT1 inh, STEP inh)
CCOC(=O)c1cc(-c2ccc([N+](=O)[O-])cc2)nc2c1c(=O)[nH]c(=O)n2Cc1ccccc1	DNMT1 inh 86 | DNMT1 inh conf inactive | DNMT1 interf inactive
O=C(Nc1ccc(N2CCCC2)cc1)c1cc2ccccc2o1	DNMT1 inh 65 | DNMT1 inh conf inactive | DNMT1 interf inactive
C=CCn1c(SCC(=O)Nc2ccc3c(c2)OCO3)nnc1-c1ccccc1	DNMT1 inh 52 | DNMT1 inh conf inactive | DNMT1 interf inactive
Cc1ccc([C@H]2C[C@@H](O)[C@H](n3cc(C4CC4)nn3)CN2C(=O)C2CCCCC2)cc1	none (no result: GRK2 inh, Scp-1 inhibitor)
O=C(CSc1nnc2ccccn12)Nc1ccc2c(c1)OCO2	none
O=C1/C(=C/c2ccco2)Cc2ccccc21	DNMT1 inh 59 | DNMT1 inh conf inactive | DNMT1 interf inactive
COc1ccccc1C(O)c1ncc(-c2cccc(C(F)(F)F)c2)[nH]1 (stereo not drawn)	none (no result: GRK2 inh, Scp-1 inhibitor)
Cc1cccc(NC(=S)NC2CC3CCCC(C2)N3Cc2cccs2)c1 (stereo not drawn)	DNMT1 inh 84 | DNMT1 inh conf inactive | DNMT1 interf inactive
COc1ccccc1NC(=O)c1ccc2c(c1)C(=O)N(Cc1ccco1)C2=O	none
CC12CCC3c4ccc(O)c([N+](=O)[O-])c4CCC3C1CCC2=O (stereo not drawn)	DNMT1 inh 78 (no result: GRK2 inh, Scp-1 inhibitor) | DNMT1 inh conf inactive | DNMT1 interf inactive
O=C(Cn1cnc([N+](=O)[O-])c1)Nc1ccc(F)c(Cl)c1	none (no result: GRK2 inh)
Nc1nc(-c2ccco2)c(-c2ccco2)s1	DNMT1 inh 51 | DNMT1 inh conf inactive | DNMT1 interf inactive
NC(=O)CC(NC(=O)Cc1ccc(Br)cc1)c1ccc(N2CCC(Br)CC2)c([N+](=O)[O-])c1 (stereo not drawn)	DNMT1 inh 77 | DNMT1 inh conf inactive | DNMT1 interf inactive
CN(CC(=O)NCc1ccc(F)cc1)S(=O)(=O)c1ccc2c(c1)n(C)c(=O)c(=O)n2C	none
O=C(O)CCCCCN1C(=O)/C(=C\c2cn(-c3ccccc3)nc2-c2cccs2)SC1=S	SUMO1 PPI mod 114, Scp-1 inhibitor 66, DNMT1 inh 85 | DNMT1 interf DR 60 | DNMT1 inh conf 44 | DNMT1 interf inactive
Cc1nn(C)c(C)c1NC(=O)CSc1nc(Cc2ccccc2)nc2c1cnn2-c1ccccc1	DNMT1 inh 50.6 | DNMT1 inh conf inactive | DNMT1 interf inactive
Cc1cccnc1C(NC(=O)C1CCN(CCCOc2ccc(F)cc2)CC1)c1ccccc1 (stereo not drawn)	none (no result: GRK2 inh, Scp-1 inhibitor)
CN(C)c1cccc(F)c1C(=O)NC(=O)Nc1ccc(Cl)cc1	none (no result: GRK2 inh)
NC(=O)CC(NC(=O)Cc1ccc(Br)cc1)c1ccc(N2CCCCCCC2)c([N+](=O)[O-])c1 (stereo not drawn)	DNMT1 inh 65 | DNMT1 inh conf inactive | DNMT1 interf inactive
CC(C)(C)C(=O)NC1(C(F)(F)F)NC(=O)N(CCc2ccccc2)C1=O (stereo not drawn)	none
Cc1cccc(C(=O)Nc2ccccc2C(=O)Nc2ccc(C(=O)O)cc2)c1	none
COC(=O)c1ccc(C(=O)N2CCCC(C)(C(=O)NS(=O)(=O)C3CC3)C2)cc1 (stereo not drawn)	none (no result: GRK2 inh, Scp-1 inhibitor)
Cc1cccc(-c2cnc(C(O)c3ccc(Cl)cc3C)[nH]2)c1 (stereo not drawn)	none (no result: GRK2 inh, Scp-1 inhibitor)
CC(C)CN(C(=O)CN(C)C(=O)Cc1c(F)cccc1Cl)c1c(N)n(CC(C)C)c(=O)[nH]c1=O	none (no result: GRK2 inh, Scp-1 inhibitor)
CC1(C)CC(N=c2cc(-c3ccccc3)oc3ccc(Cl)cc23)CC(C)(C)N1	DNMT1 inh 75 (no result: GRK2 inh) | DNMT1 interf DR inactive | DNMT1 inh conf 33 | DNMT1 interf inactive
S=c1[nH]nc(-c2ccco2)n1/N=C/C=C/c1ccco1	DNMT1 inh 83 | DNMT1 inh conf inactive | DNMT1 interf inactive
Cc1noc(C)c1S(=O)(=O)NC(=O)C1(C)CCN1C(=O)c1ccc(C2CCCCC2)cc1 (stereo not drawn)	none (no result: GRK2 inh, Scp-1 inhibitor)
Cc1ccc(C(=O)c2coc3c2C(=O)C(=O)c2ccccc2-3)cc1	none
CCC(=O)c1ccc(OCc2cn(CC(=O)c3ccc(O)cc3)nn2)cc1	DNMT1 inh 54 (no result: GRK2 inh) | DNMT1 inh conf inactive | DNMT1 interf inactive
CC(C)(C)OC(=O)NCCCCCNC(=O)c1[nH]cnc1C(=O)NC1CCN(C(=O)OC(C)(C)C)CC1	DNMT1 inh 75.7 | DNMT1 inh conf inactive | DNMT1 interf inactive
O=c1c2c([nH]c3ccccc13)C(=C1CCCC1)CC2	LMPTP block 59, DNMT1 inh 92 | DNMT1 inh conf inactive | DNMT1 interf inactive
